For data set [1], the system named is MV4-11. Briefly: Induction of apoptosis in human MV4-11 cells after 24 hrs by Annexin V staining based assay. Type of data set: functional, cell-based.
Data set [2] concerns MV4-11. Briefly: Induction of apoptosis in human MV4-11 cells assessed as reduction in c-IAP1 level after 24 hrs by Western blot analysis. Type of data set: functional, cell-based.
Data set [3] relates to MV4-11. Briefly: Induction of apoptosis in human MV4-11 cells assessed as reduction in c-IAP2 level after 24 hrs by Western blot analysis. Type of data set: functional, cell-based. Background: A western blot detects proteins with antibodies after separation by electrophoresis.
The target in data set [4] is T1, Cytochrome P450 1A2 (Homo sapiens, UniProt P05177).
T1 sequence (P05177 whole entry): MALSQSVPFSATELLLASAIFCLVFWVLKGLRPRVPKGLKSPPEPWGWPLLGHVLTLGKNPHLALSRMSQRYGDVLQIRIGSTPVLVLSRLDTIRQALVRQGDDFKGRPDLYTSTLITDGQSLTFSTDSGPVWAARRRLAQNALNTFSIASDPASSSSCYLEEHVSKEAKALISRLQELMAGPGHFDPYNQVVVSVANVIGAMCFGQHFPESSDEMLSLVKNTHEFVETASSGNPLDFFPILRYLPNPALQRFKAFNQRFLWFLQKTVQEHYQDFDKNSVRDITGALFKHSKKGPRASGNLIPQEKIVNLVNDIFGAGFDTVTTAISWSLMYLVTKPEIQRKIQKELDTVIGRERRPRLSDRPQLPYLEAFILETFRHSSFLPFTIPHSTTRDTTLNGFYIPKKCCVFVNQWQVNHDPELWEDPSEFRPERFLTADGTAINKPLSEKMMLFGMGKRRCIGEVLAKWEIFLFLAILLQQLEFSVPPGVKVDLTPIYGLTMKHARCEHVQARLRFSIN
Briefly: Time-dependent inhibition of CYP1A2 in human liver microsomes at 10 uM using phenacetin as substrate preincubated up to 30 mins followed by NADPH generating system addition and measured after 10 mins. The class given is ADME. Summed up: (§1)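 Human liver microsomes 0.2 mg/mL, 100 mM phosphate pH 7.4, 10 μM test compound, preincubated 0, 5, 10 and 30 min at 37 °C; then NADPH plus probe cocktail (5 μM midazolam, 50 μM testosterone, 5 μM dextromethorphan, 10 μM diclofenac, 50 μM phenacetin, 50 μM S-(+)-mephenytoin) added; 10 min reaction; kobs in units of 10^-4/min.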

A short description of data set [5]: AUC (0 to infinity) in ICR mouse brain at 50 mg/kg, po administered via gavage measured after 0.25 to 24 hrs by UPLC/MS analysis. The class given is ADME, organism-based. Details: dose 50 mg/kg, route oral, time infinity. Summed up:
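Male ICR mice were dosed orally in 1% DMSO/0.5% HPMC vehicle. Plasma (and brain, where stated) concentrations gave Tmax, Cmax, T1/2, AUC0-t and AUC0-inf.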

A short description of data set [6]: Tmax in ICR mouse brain at 50 mg/kg, po administered via gavage measured after 0.25 to 24 hrs by UPLC/MS analysis. Type of data set: ADME, organism-based. In outline: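 Male ICR mice dosed orally at 50 mg/kg in 1% DMSO/0.5% HPMC; drug measured in plasma and brain.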
The nature of data set [7]: Bioavailability in rat at 3 mg/kg, iv. The class given is ADME, organism-based. The settings on record: in vivo.
Data set [8] in a line: Toxicity in Balb/c nude mouse xenografted with human MV4-11 cells assessed as reduction in body weight at 10 to 50 mg/kg, administered once daily. The class given is organism-based. Conditions: in vivo.
Data set [9] is described as follows: Tmax in ICR mouse at 10 mg/kg, po administered via gavage measured after 0.25 to 24 hrs by UPLC/MS analysis. Conditions: in vivo. Type of data set: ADME, organism-based. Summed up: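 Male ICR mice dosed orally (3, 10 or 100 mg/kg, per line) in 1% DMSO/0.5% HPMC vehicle; plasma drug levels measured.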
Data set [10] can be described thus: AUC (0 to infinity) in dog plasma at 1 mg/kg, iv. Type of data set: ADME, organism-based, Canis lupus familiaris. Details: dose 1 mg/kg, time infinity, route intravenous. Summed up: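 Compound was given orally or intravenously in 1% DMSO/0.5% HPMC vehicle. Concentrations in plasma, or in brain where stated, gave Tmax, Cmax, T1/2, AUC0-t and AUC0-inf.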
The target in data set [11] is T2, Bromodomain-containing protein 4 (Homo sapiens, UniProt O60885). Briefly: Inhibition of BRD4 bromodomain 1 (unknown origin). In outline:
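BRD4 BD1 (His6-tagged, E. coli BL21(DE3)-expressed, Ni-NTA purified) at 10 nM with 5 nM FITC-labelled (+)-JQ1 tracer; 50 mM HEPES pH 7.4, 150 mM NaCl, 0.5 mM CHAPS, DMSO 2‰ final; graded inhibitor; 4 h dark equilibration at room temperature; fluorescence anisotropy read (ex 485/em 530 nm). IC50 from two independent experiments in duplicate, mean ± SEM.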

The subject of data set [12] is MDA-MB-468. Briefly: Antiproliferative activity against human MDA-MB-468 cells after 72 hrs by CCK8 or SRB assay. Type of data set: functional, cell-based.
For data set [13], the target named is T2, Bromodomain-containing protein 4. Briefly: Binding affinity to His6-tagged human BRD4 bromodomain 1 expressed in Escherichia coli BL21(DE3) )-codon plus-RIL cells by isothermal titration calorimetric method. In outline: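 BRD4 BD1 was His6-tagged and expressed in E. coli BL21(DE3)-codon plus-RIL with IPTG induction overnight at 16 °C. It was purified on Ni-NTA with imidazole step elution and concentrated in HEPES pH 7.5/NaCl/DTT gel filtration buffer. Kd was measured by isothermal titration calorimetry.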
For orientation: Isothermal titration calorimetry measures the heat released or taken up as one component is titrated into another.

For data set [14], the target named is Cytochrome P450 3A4 (Homo sapiens, UniProt P08684). Briefly: Time-dependent inhibition of CYP3A4 in human liver microsomes at 10 uM using midazolam or testosterone as substrate preincubated up to 30 mins followed by NADPH generating system addition and measured after 10 mins. The class given is ADME. Summed up:
as §1

For data set [15], the target named is Chromatin remodeling regulator CECR2 (Homo sapiens) (UniProt Q9BXF3). Briefly: Binding affinity to human partial length CECR2 (P423 to D543 residues) expressed in Escherichia coli BL21 cells assessed as residual binding level at 1 uM measured after 1 hr by quantitative PCR based BROMOscan assay relative to control. In outline:
(§2)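 A BROMOScan competition-binding panel of 32 bromodomains was run at a single 1 μM compound concentration. Results are primary-screen 'Percent Control', where lower values indicate stronger binding.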

The nature of data set [16]: Cmax in dog plasma at 3 mg/kg, po. Type of data set: ADME, organism-based, Canis lupus familiaris. On the set-up: dose 3 mg/kg, route oral.
The nature of data set [17]: Cmax in rat plasma at 10 mg/kg, po. On the set-up: dose 10 mg/kg, route oral. Type of data set: ADME, organism-based.
For data set [18], the system named is MV4-11. Briefly: Induction of apoptosis in human MV4-11 cells assessed as induction of PARP cleavage at 10 to 1000 nM after 24 hrs by Western blot analysis. The class given is functional, cell-based. In outline: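 MV4-11 cells exposed to compound at the indicated doses for 24 h; lysates probed by Western blotting for the target protein, with GAPDH as loading control.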

In data set [19] the target is Bromodomain-containing protein 2 (Homo sapiens) (UniProt P25440). Briefly: Binding affinity to human partial length BRD2 bromodomain 1 isoform 1 (K71 to N194 residues) expressed in Escherichia coli BL21 cells assessed as residual binding level at 1 uM measured after 1 hr by quantitative PCR based BROMOscan assay relative to control. In outline: as §2
Chain of Bromodomain-containing protein 2 (Homo sapiens) (P25440 whole entry, looked up, the tested form may be a part, canonical isoform): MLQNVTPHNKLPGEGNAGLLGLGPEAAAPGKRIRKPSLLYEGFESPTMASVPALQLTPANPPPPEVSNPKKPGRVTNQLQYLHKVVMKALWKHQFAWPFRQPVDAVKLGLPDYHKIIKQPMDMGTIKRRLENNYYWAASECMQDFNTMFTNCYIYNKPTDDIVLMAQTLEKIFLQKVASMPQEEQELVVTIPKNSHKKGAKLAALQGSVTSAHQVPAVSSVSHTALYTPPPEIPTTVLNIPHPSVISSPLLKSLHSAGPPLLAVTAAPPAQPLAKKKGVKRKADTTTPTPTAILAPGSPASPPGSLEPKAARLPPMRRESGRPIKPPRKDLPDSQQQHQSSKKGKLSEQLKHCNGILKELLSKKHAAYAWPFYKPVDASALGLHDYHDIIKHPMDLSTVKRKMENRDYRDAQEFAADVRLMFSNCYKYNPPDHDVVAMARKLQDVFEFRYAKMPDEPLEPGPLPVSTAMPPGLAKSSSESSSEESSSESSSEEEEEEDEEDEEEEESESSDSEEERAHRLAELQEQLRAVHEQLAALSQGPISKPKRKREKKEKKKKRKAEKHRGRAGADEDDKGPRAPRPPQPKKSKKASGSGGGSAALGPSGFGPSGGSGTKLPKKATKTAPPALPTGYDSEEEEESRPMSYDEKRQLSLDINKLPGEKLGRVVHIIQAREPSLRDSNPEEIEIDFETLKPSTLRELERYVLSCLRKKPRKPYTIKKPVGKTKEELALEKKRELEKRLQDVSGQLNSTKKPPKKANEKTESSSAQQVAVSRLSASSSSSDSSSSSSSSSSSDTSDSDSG
Data set [20] concerns the target Bromodomain-containing protein 1 (Homo sapiens) (UniProt O95696). Briefly: Binding affinity to human partial length BRD1 (E556 to A688 residues) expressed in Escherichia coli BL21 cells assessed as residual binding level at 1 uM measured after 1 hr by quantitative PCR based BROMOscan assay relative to control. In outline: as §2

Calls of active or inactive are those of the source. The rule behind the calls is not given here.

Chain of Chromatin remodeling regulator CECR2 (Homo sapiens) (Q9BXF3 whole entry, looked up, the tested form may be a part): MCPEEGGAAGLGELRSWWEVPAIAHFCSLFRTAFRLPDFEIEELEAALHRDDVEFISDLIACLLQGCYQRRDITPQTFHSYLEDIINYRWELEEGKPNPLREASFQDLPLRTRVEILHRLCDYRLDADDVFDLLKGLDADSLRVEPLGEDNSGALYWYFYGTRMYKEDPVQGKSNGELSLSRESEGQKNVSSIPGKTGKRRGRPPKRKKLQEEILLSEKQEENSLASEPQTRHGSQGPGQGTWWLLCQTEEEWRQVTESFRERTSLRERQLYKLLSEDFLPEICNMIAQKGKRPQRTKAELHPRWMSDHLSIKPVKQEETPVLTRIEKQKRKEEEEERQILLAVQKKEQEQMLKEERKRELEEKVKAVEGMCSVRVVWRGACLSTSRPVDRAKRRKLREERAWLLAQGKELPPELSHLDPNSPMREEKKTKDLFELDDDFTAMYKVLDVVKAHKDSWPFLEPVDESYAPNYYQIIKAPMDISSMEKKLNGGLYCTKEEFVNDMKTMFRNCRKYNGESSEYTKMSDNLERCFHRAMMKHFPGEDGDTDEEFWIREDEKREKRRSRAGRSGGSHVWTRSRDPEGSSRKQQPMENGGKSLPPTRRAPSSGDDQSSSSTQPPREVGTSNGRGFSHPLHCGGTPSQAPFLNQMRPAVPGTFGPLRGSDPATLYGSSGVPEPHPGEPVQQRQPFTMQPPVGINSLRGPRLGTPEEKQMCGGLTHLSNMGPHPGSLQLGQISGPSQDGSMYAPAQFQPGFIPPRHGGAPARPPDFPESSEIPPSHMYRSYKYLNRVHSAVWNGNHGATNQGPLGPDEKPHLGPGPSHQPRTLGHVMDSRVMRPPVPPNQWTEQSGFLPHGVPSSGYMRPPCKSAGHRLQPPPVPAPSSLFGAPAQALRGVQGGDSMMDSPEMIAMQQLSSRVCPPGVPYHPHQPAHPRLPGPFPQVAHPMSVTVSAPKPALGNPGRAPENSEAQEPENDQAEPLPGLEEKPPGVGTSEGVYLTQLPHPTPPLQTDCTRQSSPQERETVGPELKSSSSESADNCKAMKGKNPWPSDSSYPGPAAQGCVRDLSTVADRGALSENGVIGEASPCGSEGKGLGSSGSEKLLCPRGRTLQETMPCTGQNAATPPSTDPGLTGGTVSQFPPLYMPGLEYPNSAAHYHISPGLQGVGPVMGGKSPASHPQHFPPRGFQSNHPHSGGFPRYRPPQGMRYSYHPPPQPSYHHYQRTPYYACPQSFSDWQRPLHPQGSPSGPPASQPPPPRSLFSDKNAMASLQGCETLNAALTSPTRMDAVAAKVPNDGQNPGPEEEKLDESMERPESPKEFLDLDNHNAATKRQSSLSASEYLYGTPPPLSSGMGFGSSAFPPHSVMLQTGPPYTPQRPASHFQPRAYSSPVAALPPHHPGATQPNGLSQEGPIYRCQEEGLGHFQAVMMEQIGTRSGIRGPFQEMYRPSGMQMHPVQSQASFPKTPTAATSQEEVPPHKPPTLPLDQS
Chain of Cytochrome P450 3A4 (P08684 whole entry): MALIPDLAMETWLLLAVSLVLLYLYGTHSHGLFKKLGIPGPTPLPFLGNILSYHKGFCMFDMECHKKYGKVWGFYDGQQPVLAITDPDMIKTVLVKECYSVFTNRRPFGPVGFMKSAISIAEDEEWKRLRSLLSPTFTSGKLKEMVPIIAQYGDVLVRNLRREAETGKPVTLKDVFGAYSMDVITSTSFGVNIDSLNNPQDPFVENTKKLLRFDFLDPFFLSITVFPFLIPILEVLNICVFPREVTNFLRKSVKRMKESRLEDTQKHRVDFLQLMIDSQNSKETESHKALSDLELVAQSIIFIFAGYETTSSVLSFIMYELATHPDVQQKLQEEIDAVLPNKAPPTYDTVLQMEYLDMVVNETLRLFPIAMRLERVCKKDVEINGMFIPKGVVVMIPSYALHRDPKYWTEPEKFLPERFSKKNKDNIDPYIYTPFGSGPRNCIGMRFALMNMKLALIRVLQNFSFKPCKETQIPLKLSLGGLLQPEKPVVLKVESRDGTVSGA
Chain of Bromodomain-containing protein 1 (Homo sapiens) (O95696 whole entry, the tested form may be a part): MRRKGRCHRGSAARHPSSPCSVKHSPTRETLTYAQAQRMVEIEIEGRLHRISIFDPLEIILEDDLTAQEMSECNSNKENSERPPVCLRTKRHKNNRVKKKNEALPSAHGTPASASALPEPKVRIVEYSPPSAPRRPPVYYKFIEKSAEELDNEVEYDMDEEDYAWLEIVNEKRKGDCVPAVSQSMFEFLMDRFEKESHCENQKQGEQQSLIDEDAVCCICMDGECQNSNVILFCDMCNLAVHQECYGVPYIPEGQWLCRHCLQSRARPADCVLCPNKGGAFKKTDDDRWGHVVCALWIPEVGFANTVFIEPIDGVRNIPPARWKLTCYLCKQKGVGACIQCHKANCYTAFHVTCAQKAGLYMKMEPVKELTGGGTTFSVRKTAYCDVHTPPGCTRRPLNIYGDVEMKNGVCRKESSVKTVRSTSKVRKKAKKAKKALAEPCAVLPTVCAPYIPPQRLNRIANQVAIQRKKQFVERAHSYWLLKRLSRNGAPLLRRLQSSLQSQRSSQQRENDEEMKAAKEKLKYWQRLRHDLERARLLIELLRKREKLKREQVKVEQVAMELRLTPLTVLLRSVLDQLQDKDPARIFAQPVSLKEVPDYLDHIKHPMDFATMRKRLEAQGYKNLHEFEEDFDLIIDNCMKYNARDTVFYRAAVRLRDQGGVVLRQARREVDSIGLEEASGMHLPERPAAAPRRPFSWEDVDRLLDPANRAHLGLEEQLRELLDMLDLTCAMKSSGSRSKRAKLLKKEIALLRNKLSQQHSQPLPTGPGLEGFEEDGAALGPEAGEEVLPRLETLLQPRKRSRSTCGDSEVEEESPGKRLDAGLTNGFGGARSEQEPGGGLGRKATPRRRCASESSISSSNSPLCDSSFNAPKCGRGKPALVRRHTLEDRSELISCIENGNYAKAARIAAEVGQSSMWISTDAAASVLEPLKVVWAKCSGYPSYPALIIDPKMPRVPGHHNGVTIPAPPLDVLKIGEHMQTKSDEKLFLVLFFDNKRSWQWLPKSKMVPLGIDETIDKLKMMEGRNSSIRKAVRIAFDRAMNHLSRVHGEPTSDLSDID

On to `Cc1ccc(-n2nc(C(=O)N3C[C@@H](C)N[C@@H](C)C3)nc2-c2ccc3c(c2)N(C2CCCC2)[C@H](C)C(=O)N3C)cc1`, for which the Activity entry in data set [1] is “Dose-dependent effect”; in data set [2] it was “Dose-dependent effect”; in [3], “Dose-dependent effect”; in data set [8], “Non-Toxic”; in [15], 70 to 100%; in [19] it was below 5%. Further, in [20], the Activity is 50 to 70%. Further, the TDI result in data set [4] is “Not Active”; in data set [14], 8 ×10⁻⁴ /min. Moreover, the AUC(0-inf) was determined as 2340 ng·h/mL in [5] and 856 ng·h/mL in [10]. The Tmax worked out at 1 h in data set [6] and 1.1 h in [9]. The molecule also returned a bioavailability in data set [7] of 18.2%. Besides, the inhibition result in data set [11] is “Active”. Moreover, the outcome in data set [12] and in [18] was Active. In addition, the Kd in [13] was found to be 15.2 nM. The Cmax in data set [16] came out at 216 ng/mL; in data set [17], 182 ng/mL.

The AUC(0-inf) is the area under the concentration-time curve extrapolated to infinity. The Tmax is the time from dosing to the highest level. The term bioavailability denotes dose-corrected exposure relative to a reference, in per cent. One may read the Kd as a measure of binding affinity in units of concentration. A word on the Cmax: it is the peak of the concentration-time curve.
